Reference: the EternaBench riboswitch data

Tested on: MS2 coat protein
Experiment: apparent Kd, MS2 coat protein; higher = weaker binding; RNA-MaP array; FMN 200 µM where present
Summary of the method: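 Green signal was scaled to red-channel RNA signal and control-cluster median Fmax, and the apparent Kd was taken as the median of filtered per-cluster binding-curve fits. The binding series used SNAP-549-labelled MS2 coat protein from 0.7 or 1.5 nM, doubling to 3 µM, on designs transcribed by stalled E. coli RNA polymerase on Illumina sequencing-chip clusters. Each series ran without and then with constant ligand in 100 mM Tris-HCl pH 7.5, 80 mM KCl, 4 mM MgCl2, BSA, DTT, yeast tRNA and Tween-20.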

[1] = designed as: OFF switch for flavin mononucleotide, no ligand
[2] = ligand present: flavin mononucleotide, designed as: OFF switch for flavin mononucleotide
[3] = designed as: ON switch for flavin mononucleotide, no ligand
[4] = ligand present: flavin mononucleotide, designed as: ON switch for flavin mononucleotide

Sequence	apparent Kd [1] [nM]	apparent Kd [2] [nM]	apparent Kd [3] [nM]	apparent Kd [4] [nM]
GCAAGAAUAGGAUAUACACCAUGUCAGCUUCUAUACAACGCACAUGAGGAUCACCCAUGUAGAAGGGUUCUCUC	553	504	–	–
CGUACUGAAGUAAGGAUAUUGUCUCGGAUACGAAACAAGAAGGUACAUGAGGAUCACCCAUGUUGACAGUACGA	16.6	16.7	–	–
AUCAGCUCGUCAGGAUAUACGUCACUGCGUCAGCAGUGUGGUAAGUUCACAUGAGGAUCACCCAUGUAGAAGGGACGAGCUGAU	4.98	7.14	–	–
GCCAUCGCAUGAGGAUAUGCUCCCGUUUCGGGAGCAGAAGGCAUGUCAUAAGACAUGAGGAUCACCCAUGUAGAUAAGGUGGCA	–	–	337	12.7
GCUAGGCAUGUCAGGAUAUGCUGUACCUUGGUACAGCAGAAGGGACAUGAGGAUCACCCAUGUGCCUAUCUAGC	42.9	419	–	–
UUCGUGCAGCUUUGUUGUACGCGUACAUGAGGAUCACCCAUGUAGGAUAUGGUACGCUUUGCGUGCUAGAAGGAUAUGGAGAGG	13.2	15.4	–	–
AGUAAGAUGCAGAAGGUGUCAGCGAGAGCUACGACAUGAGGAUCACCCAUGUACUAGAUAGAGUACAAGGAUAUGCAUCUUACA	–	–	729	35.1
GUCCUCUUGACAUGAGGAUCACCCAUGUAUUAUUUGUUAACUGAGGAUAUACUCUUAUUUUUUAUGUAGAAGGCAGAUUUGUUC	40.9	52.5	–	–
AUGUACCUAGGAUAUACAUGAGGAUCACCCAUGUUAACUUUGCAAUCAAGUUAAUAUUGUAGAAGGAGGUGAAA	61.5	107	–	–
AAGUUUUUACAAGGAUAUCAGUUGUUUAUAAAUUAAACAUGAGGAUCACCCAUGUAACAAAGGAGUGAGAAGGUGUGAUGGAAA	–	–	545	283
UGGUACAUGGGAGGAUAUGGGUUGAUAACAUGAGGAUCACCCAUGUUAAAUAUGGCGAGAGCCAACUAGAAGGCCCAUGUACCU	–	–	594	38.8
ACAUAAUACGAGAAGGGAGUACAUGAGGAUCACCCAUGUGCUCAGAUGUACUCAGGAUAUCGGCUGACGCAAGGUUCAGGGAAU	10.9	128	–	–
AGAAAACAUGAGGAUCACCCAUGUCAGGAUAUCUCCAAGGCUUAACAUCCAGCCCUGCAGAGAAGGGACGGGUG	87.9	225	–	–
AGCUAGAGAGGAUAUACGUGGAAAAAAAAAGUCUGAUCCCUACAUGAGGAUCACCCAUGUAGAAGGCUCUGGCA	30.9	15.1	–	–
UAUAUACAUGAGGAUCACCCAUGUCAGGAUAUGCGCCGAUUAUAUACAUAAGAUCGGUGCAGAAGGGACACUAA	35.5	67.2	–	–
CCGUAGCAAGGAUAUACAUGAGGAUCACCCAUGUGUGUCAGUGUGGGUAGACAUUAAUGUAGAAGGUGCGACUG	64.8	161	–	–
GGCGGUCGGGAGGAUAUUCGGGCUGUUUGGCUUGGAGAAGGCUCGACAUGAGGAUCACCCAUGUUGGUGUUUCC	561	103	–	–
AGCGGCGCAGACCACCGCAAAACCAGAAGGACAUGAGGAUCACCCAUGUAACAAAACAGGGCGGUGUAGGAUAUGGCAGACCCA	8.87	7.71	–	–
GACCGCGAGGAAGGAUAUGGAGCCUUAAAGGCUCCAGAAGGUCCAUAAAGGACAUGAGGAUCACCCAUGUGGUGAGAAGCGGUC	–	–	1720	201
GGGCCCGGAGGAUAUACAAUUGUGUGUGGAAACGCGCGCGUACAUGAGGAUCACCCAUGUAGAAGGCCGGGCCC	15.9	54.6	–	–
CCUCUGUCCGAGGAUAUGAGGUUAACGUGACCGUCAGAAGGCGGAACAUGAGGAUCACCCAUGUUUUGCGCAUG	44.2	68	–	–

Sequence	apparent Kd [1] [nM]	apparent Kd [2] [nM]	apparent Kd [3] [nM]	apparent Kd [4] [nM]
UAUGUUAGCACAGGAUAUUGUUAUUAUUUAAUUCAAGAAGGGUGUACAUGAGGAUCACCCAUGUUAUGGUUUUAUCUUUUACAA	1280	457	–	–
GCGUGGAAUACAGGAUAUGUUGUACAAUAAUCUUUGAGGCAUUGAGAUAAAACAGAAGGGUAAACAUGAGGAUCACCCAUGUAA	24.7	19.6	–	–
ACGCGUUGGGAGAAGGUACAUUAAAUUAGUUUAACAUGAGGAUCACCCAUGUAAGGAUAUCCCAUCGUGUAAUAUUAUACAGCA	10.2	12.2	–	–
UGGUACUAGGGAGGAUAUGGGAAGAUACAUGAGGAUCACCCAUGUUUAAGAAUUCCGAGAGGCAACUAGAAGGCCCUAGUACCU	–	–	35.7	13
UUCAUGUGAGGAUAUGUGAUCUGCUUUCUGUUUAGAUGAUCACAGAAGGCACAUGAGGAUCACCCAUGUAGAUC	–	22.6	–	–
GGGUACAUCGGAGGAUAUCAUGUAAAUACAUGAGGAUCACCCAUGUCGAUGGAGACAUCGGAGAUUGAGAAGGCCGAUGUCCCG	–	–	194	7.99
AUAUUAAUAUAGGAUAUCGAAUUUAUUAAUUAUCGAGAAGGAUAAACAUGAGGAUCACCCAUGUGGUAUCAUGG	181	225	–	–
UGAUCGAGAGAUCUUAGAUUCUGGUAGGAUAUACAUUAUGUUUAAAAUACAUGAGGAUCACCCAUGUAGAAGGACUAGAGUCUA	6.76	13.9	–	–
AGUAACAGAGGAUAUACUGUUUUAUGUGUUUGUUAUUUUAAACAUGAGGAUCACCCAUGUAGAAGGCUGAAUAA	24.3	23.4	–	–
CCUAUGUGAGGAUAUAGCCACAUUACGAAUAAGUAGUGUGGCUAGAAGGUACAUGAGGAUCACCCAUGUAUGGG	167	84.1	–	–
CGUAACUACAUAGGAUAUUGAUACAUGAGGAUCACCCAUGUUUUUGGGAUUAGUUUAAUAUUAAGCAAGAAGGAUGAAGUUACG	–	–	45.4	31.1
UAGGACUACGUAGGAUAUGUAGUAGAUUACUACAUGAGGAUCACCCAUGUAAGCAUGUGAUUAGGACAGAAGGACGUGGUAAAU	–	–	24.8	8.91
CCUAAACAUGAGGAUCACCCAUGUCAGGAUAUGGACCGUCUGGUGAAAUUCAGCUGGACCAGAAGGGACGUGGA	32.2	45.5	–	–
CGCAACUCUUCACAUGUCAACAUGAGGAUCACCCAUGUAUUGAGAAGGAGGAAGAAGAGAGAUUCCUAGGAUAUCAGAGUUGCG	6.75	6.08	–	–
UAAGUGUGAGGAUAUUCGUAGUACACGGAGACGUGUAUUACGGAGAAGGCACAUGAGGAUCACCCAUGUUCCUU	20.7	182	–	–
GCACAUGGCAUAGGAUAUAGUUCUAUUGUUUAAAUAGGUAGUUGGACUUAACUAGAAGGAUGUUACAUGAGGAUCACCCAUGUU	–	–	11.2	11.3
GUCAGCUCGUGAGGAUAUGCAUCACUGCUUCGGCAGUGUAUUAAGAUCACAUGAGGAUCACCCAUGUAGAAGGCACGAGCUGAU	7.3	41.7	–	–
CUUCGUAUAGAGGAUAUAGGUUACUGCGGUAUCCUAGAAGGCUGUACAUGAGGAUCACCCAUGUACUUCAGAUC	13.9	18.2	–	–
UGUCUGAUCUAAUAACAUGAGGAUCACCCAUGUGUUCACAACUAGGAUAUCGAUUAUUAAAACGUCGAGAAGGAGUAUACAUUA	34.5	43.6	–	–
CAGCGAUAGCUGAAUGGUACAUCCGAGGAUAUUCAUAAACAACAUGAGGAUCACCCAUGUAAUUGGGAGAAGGCGGAUGUACCU	–	–	23.1	5.97
AGUACUACAGGAUAUACAUGAGUGAUACUCAUAUACCUACUACAUGAGGAUCACCCAUGUAGAAGGGUAGUACA	14.9	11.7	–	–
